Results on 9 molecules are retold here after article PMC5074691 (Cell reports, 2016).

In assay [1] the target is MORC3 CW domain (wild type, GST tag cleaved) (human). The assay can be described thus: other fluorescence titration.
Assay [2] concerns the target T1, MORC3 CW domain (residues 407-455), crystallised (human, UniProt Q14149 407-455).
T1 chain (looked up): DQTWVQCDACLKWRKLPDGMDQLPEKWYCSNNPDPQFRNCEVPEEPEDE
The assay can be described thus: crystal structure.

A further assay deals with chromatin in HeLa cells. The assay can be described thus: Chromatin association assay. In kind it is cell-based. The note with it: 48 h post transfection, fractionation and immunoblot. In a few lines:
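HeLa cells (DMEM, 10% FBS, pen/strep) are transfected with full-length human N-terminal 3xFLAG-MORC3, WT or CW mutants, and trypsinized at 48 h. The washed chromatin pellet is nuclease-solubilized. Fractions (1–5 µg) are immunoblotted for FLAG, β-tubulin and H3.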
A general note: A western blot detects proteins with antibodies after separation by electrophoresis.

Assay [3] has as its system nuclear bodies (NBs) in HeLa cells. Kind of assay: Confocal immunofluorescence of FLAG-tagged MORC3. In kind it is cell-based. The note with it: 48 h post transfection, anti-FLAG. In a few lines: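 HeLa in DMEM/10% FBS/penicillin-streptomycin grown on chamber slides, transiently transfected (TurboFect) with WT or CW-mutant 3xFLAG-MORC3 (C416S, C416A, W419A). At 48 h: cold methanol fixation (−20°C, 10 min), 1% BSA block 30 min, anti-FLAG 1:200 for 1 h at 25°C, then Alexa Fluor 647 secondary 1:1000 for 1 h. DAPI mount; confocal imaging with 100X objective.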

Another assay concerns the target MORC3-CW E453A (human). Kind of assay: ITC.

No end group written: not given here.

Take “histone H3K4me3 peptide (residues 1-12 of H3) (from UniProt P68431 2-13)”: the Kd (commonly the concentration at which binding is half-saturated) in assay [1] stood at 640 nM.

histone H3K4me1 peptide came in with a Kd in assay [1] of 740 nM.

The molecule histone H3K4me2 peptide had a Kd in assay [1] of 670 nM. The Kd values of the last two molecules are within 1.5-fold of each other.

On to ARTK(Me3)QTARKSTG (peptide, UniProt P68431 2-13, looked up) [histone H3K4me3 peptide (residues 1-12 of H3)], for which the binding result in assay [2] is “binds”.

B1: WT FLAG-MORC3: FLAG-tagged full length wild-type MORC3 (protein, UniProt Q14149 1-939, looked up)
chain: MAAQPPRGIRLSALCPKFLHTNSTSHTWPFSAVAELIDNAYDPDVNAKQIWIDKTVINDHICLTFTDNGNGMTSDKLHKMLSFGFSDKVTMNGHVPVGLYGNGFKSGSMRLGKDAIVFTKNGESMSVGLLSQTYLEVIKAEHVVVPIVAFNKHRQMINLAESKASLAAILEHSLFSTEQKLLAELDAIIGKKGTRIIIWNLRSYKNATEFDFEKDKYDIRIPEDLDEITGKKGYKKQERMDQIAPESDYSLRAYCSILYLKPRMQIILRGQKVKTQLVSKSLAYIERDVYRPKFLSKTVRITFGFNCRNKDHYGIMMYHRNRLIKAYEKVGCQLRANNMGVGVVGIIECNFLKPTHNKQDFDYTNEYRLTITALGEKLNDYWNEMKVKKNTEYPLNLPVEDIQKRPDQTWVQCDACLKWRKLPDGMDQLPEKWYCSNNPDPQFRNCEVPEEPEDEDLVHPTYEKTYKKTNKEKFRIRQPEMIPRINAELLFRPTALSTPSFSSPKESVPRRHLSEGTNSYATRLLNNHQVPPQSEPESNSLKRRLSTRSSILNAKNRRLSSQFENSVYKGDDDDEDVIILEENSTPKPAVDHDIDMKSEQSHVEQGGVQVEFVGDSEPCGQTGSTSTSSSRCDQGNTAATQTEVPSLVVKKEETVEDEIDVRNDAVILPSCVEAEAKIHETQETTDKSADDAGCQLQELRNQLLLVTEEKENYKRQCHMFTDQIKVLQQRILEMNDKYVKKETCHQSTETDAVFLLESINGKSESPDHMVSQYQQALEEIERLKKQCSALQHVKAECSQCSNNESKSEMDEMAVQLDDVFRQLDKCSIERDQYKSEVELLEMEKSQIRSQCEELKTEVEQLKSTNQQTATDVSTSSNIEESVNHMDGESLKLRSLRVNVGQLLAMIVPDLDLQQVNYDVDVVDEILGQVVEQMSEISST
modifications: full-length FLAG tag
B1: in the assay with chromatin in HeLa cells, the association with chromatin entry is “purifies in the chromatin and soluble fractions”. Moreover, the nuclear localization entry in assay [3] is given as “localized to NBs”.

B2: W419A: FLAG-tagged MORC3 mutant that abrogates binding to the histone H3 tail (protein, UniProt Q14149 1-939, looked up, variant W419A)
chain: MAAQPPRGIRLSALCPKFLHTNSTSHTWPFSAVAELIDNAYDPDVNAKQIWIDKTVINDHICLTFTDNGNGMTSDKLHKMLSFGFSDKVTMNGHVPVGLYGNGFKSGSMRLGKDAIVFTKNGESMSVGLLSQTYLEVIKAEHVVVPIVAFNKHRQMINLAESKASLAAILEHSLFSTEQKLLAELDAIIGKKGTRIIIWNLRSYKNATEFDFEKDKYDIRIPEDLDEITGKKGYKKQERMDQIAPESDYSLRAYCSILYLKPRMQIILRGQKVKTQLVSKSLAYIERDVYRPKFLSKTVRITFGFNCRNKDHYGIMMYHRNRLIKAYEKVGCQLRANNMGVGVVGIIECNFLKPTHNKQDFDYTNEYRLTITALGEKLNDYWNEMKVKKNTEYPLNLPVEDIQKRPDQTWVQCDACLKARKLPDGMDQLPEKWYCSNNPDPQFRNCEVPEEPEDEDLVHPTYEKTYKKTNKEKFRIRQPEMIPRINAELLFRPTALSTPSFSSPKESVPRRHLSEGTNSYATRLLNNHQVPPQSEPESNSLKRRLSTRSSILNAKNRRLSSQFENSVYKGDDDDEDVIILEENSTPKPAVDHDIDMKSEQSHVEQGGVQVEFVGDSEPCGQTGSTSTSSSRCDQGNTAATQTEVPSLVVKKEETVEDEIDVRNDAVILPSCVEAEAKIHETQETTDKSADDAGCQLQELRNQLLLVTEEKENYKRQCHMFTDQIKVLQQRILEMNDKYVKKETCHQSTETDAVFLLESINGKSESPDHMVSQYQQALEEIERLKKQCSALQHVKAECSQCSNNESKSEMDEMAVQLDDVFRQLDKCSIERDQYKSEVELLEMEKSQIRSQCEELKTEVEQLKSTNQQTATDVSTSSNIEESVNHMDGESLKLRSLRVNVGQLLAMIVPDLDLQQVNYDVDVVDEILGQVVEQMSEISST
modifications: full-length FLAG tag
On to B2, for which the association with chromatin entry in the assay on chromatin in HeLa cells is “did not associate with chromatin and were found only in the soluble fractions”. Moreover, the nuclear localization result in assay [3] is “diffused throughout the nucleus”.

B3: C416S: FLAG-tagged MORC3 mutant in CW domain that disrupts the CW structure (protein, UniProt Q14149 1-939, looked up, variant C416S)
chain: MAAQPPRGIRLSALCPKFLHTNSTSHTWPFSAVAELIDNAYDPDVNAKQIWIDKTVINDHICLTFTDNGNGMTSDKLHKMLSFGFSDKVTMNGHVPVGLYGNGFKSGSMRLGKDAIVFTKNGESMSVGLLSQTYLEVIKAEHVVVPIVAFNKHRQMINLAESKASLAAILEHSLFSTEQKLLAELDAIIGKKGTRIIIWNLRSYKNATEFDFEKDKYDIRIPEDLDEITGKKGYKKQERMDQIAPESDYSLRAYCSILYLKPRMQIILRGQKVKTQLVSKSLAYIERDVYRPKFLSKTVRITFGFNCRNKDHYGIMMYHRNRLIKAYEKVGCQLRANNMGVGVVGIIECNFLKPTHNKQDFDYTNEYRLTITALGEKLNDYWNEMKVKKNTEYPLNLPVEDIQKRPDQTWVQCDASLKWRKLPDGMDQLPEKWYCSNNPDPQFRNCEVPEEPEDEDLVHPTYEKTYKKTNKEKFRIRQPEMIPRINAELLFRPTALSTPSFSSPKESVPRRHLSEGTNSYATRLLNNHQVPPQSEPESNSLKRRLSTRSSILNAKNRRLSSQFENSVYKGDDDDEDVIILEENSTPKPAVDHDIDMKSEQSHVEQGGVQVEFVGDSEPCGQTGSTSTSSSRCDQGNTAATQTEVPSLVVKKEETVEDEIDVRNDAVILPSCVEAEAKIHETQETTDKSADDAGCQLQELRNQLLLVTEEKENYKRQCHMFTDQIKVLQQRILEMNDKYVKKETCHQSTETDAVFLLESINGKSESPDHMVSQYQQALEEIERLKKQCSALQHVKAECSQCSNNESKSEMDEMAVQLDDVFRQLDKCSIERDQYKSEVELLEMEKSQIRSQCEELKTEVEQLKSTNQQTATDVSTSSNIEESVNHMDGESLKLRSLRVNVGQLLAMIVPDLDLQQVNYDVDVVDEILGQVVEQMSEISST
modifications: full-length FLAG tag
For B3, the association with chromatin result in the assay with chromatin in HeLa cells is “did not associate with chromatin and were found only in the soluble fractions”.

B4: C416A: FLAG-tagged MORC3 mutant in CW domain that disrupts the CW structure (protein, UniProt Q14149 1-939, looked up, variant C416A)
chain: MAAQPPRGIRLSALCPKFLHTNSTSHTWPFSAVAELIDNAYDPDVNAKQIWIDKTVINDHICLTFTDNGNGMTSDKLHKMLSFGFSDKVTMNGHVPVGLYGNGFKSGSMRLGKDAIVFTKNGESMSVGLLSQTYLEVIKAEHVVVPIVAFNKHRQMINLAESKASLAAILEHSLFSTEQKLLAELDAIIGKKGTRIIIWNLRSYKNATEFDFEKDKYDIRIPEDLDEITGKKGYKKQERMDQIAPESDYSLRAYCSILYLKPRMQIILRGQKVKTQLVSKSLAYIERDVYRPKFLSKTVRITFGFNCRNKDHYGIMMYHRNRLIKAYEKVGCQLRANNMGVGVVGIIECNFLKPTHNKQDFDYTNEYRLTITALGEKLNDYWNEMKVKKNTEYPLNLPVEDIQKRPDQTWVQCDAALKWRKLPDGMDQLPEKWYCSNNPDPQFRNCEVPEEPEDEDLVHPTYEKTYKKTNKEKFRIRQPEMIPRINAELLFRPTALSTPSFSSPKESVPRRHLSEGTNSYATRLLNNHQVPPQSEPESNSLKRRLSTRSSILNAKNRRLSSQFENSVYKGDDDDEDVIILEENSTPKPAVDHDIDMKSEQSHVEQGGVQVEFVGDSEPCGQTGSTSTSSSRCDQGNTAATQTEVPSLVVKKEETVEDEIDVRNDAVILPSCVEAEAKIHETQETTDKSADDAGCQLQELRNQLLLVTEEKENYKRQCHMFTDQIKVLQQRILEMNDKYVKKETCHQSTETDAVFLLESINGKSESPDHMVSQYQQALEEIERLKKQCSALQHVKAECSQCSNNESKSEMDEMAVQLDDVFRQLDKCSIERDQYKSEVELLEMEKSQIRSQCEELKTEVEQLKSTNQQTATDVSTSSNIEESVNHMDGESLKLRSLRVNVGQLLAMIVPDLDLQQVNYDVDVVDEILGQVVEQMSEISST
modifications: full-length FLAG tag
On to B4, for which the association with chromatin result in the assay with chromatin in HeLa cells was “did not associate with chromatin and were found only in the soluble fractions”. Moreover, the nuclear localization entry in assay [3] is “diffused throughout the nucleus”.

B5: MORC3 His-ATPase domain (aa 1-392) (domain or fragment)
chain: MAAQPPRGIRLSALCPKFLHTNSTSHTWPFSAVAELIDNAYDPDVNAKQIWIDKTVINDHICLTFTDNGNGMTSDKLHKMLSFGFSDKVTMNGHVPVGLYGNGFKSGSMRLGKDAIVFTKNGESMSVGLLSQTYLEVIKAEHVVVPIVAFNKHRQMINLAESKASLAAILEHSLFSTEQKLLAELDAIIGKKGTRIIIWNLRSYKNATEFDFEKDKYDIRIPEDLDEITGKKGYKKQERMDQIAPESDYSLRAYCSILYLKPRMQIILRGQKVKTQLVSKSLAYIERDVYRPKFLSKTVRITFGFNCRNKDHYGIMMYHRNRLIKAYEKVGCQLRANNMGVGVVGIIECNFLKPTHNKQDFDYTNEYRLTITALGEKLNDYWNEMKVKKNTE
For the molecule B5, in the assay with MORC3-CW E453A (human), the dissociation constant (Kd) came out at 9000 nM and the stoichiometry N – broadly, the number of molecules, sites or subunits per partner or assembly – amounted to 1.
